Data taken from ChEMBL document CHEMBL1144800, “Synthesis and antimicrobial properties of monensin A esters” (2008).
In brackets after ≈: the same amount, converted by molar mass. Activity calls are given as the source filed them. The rule behind the calls is not given here.

Assays:
[1] = tested on: Staphylococcus aureus; assay: Antibacterial activity against Staphylococcus aureus NCTC 4163 after 18 hrs by serial agar dilution method; assay type: functional; details: NCTC 4163, 18 h
Procedure, shortened: (§1)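 MIC by twofold serial agar dilution in Mueller–Hinton II agar per CLSI, run only for compounds that gave an inhibition zone in disc assay. Compounds dissolved in DMSO, tested at 3.125–400 µg/ml in agar. Final inoculum 10^4 CFU/ml. […] DMSO control included.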

[2] = tested on: Bacillus cereus; assay: Antibacterial activity against Bacillus cereus ATCC 11778 after 18 hrs by serial agar dilution method; assay type: functional; details: ATCC 11778, 18 h; procedure, shortened: as §1
[3] = tested on: Staphylococcus aureus; assay: Antibacterial activity against Staphylococcus aureus ATCC 29213 after 18 hrs by serial agar dilution method; assay type: functional; details: ATCC 29213, 18 h; procedure, shortened: as §1
[4] = tested on: Escherichia coli; assay: Antibacterial activity against Escherichia coli NCTC 8196 at 400 ug/disc after 18 hrs by disc diffusion assay; assay type: functional, organism-based
Procedure, shortened: (§2)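 Disc diffusion on Mueller–Hinton II agar per CLSI guidelines. Compound in ethanol applied to 9 mm filter paper discs at 400 µg per disc, then dried and placed on the agar surface. Growth inhibition zone diameter read after 18 h at 35 °C.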

[5] = tested on: Staphylococcus aureus; assay: Antibacterial activity against Staphylococcus aureus ATCC 25923 at 400 ug/disc after 18 hrs by disc diffusion assay; assay type: functional; details: ATCC 25923, 18 h, read-out: IZ; procedure, shortened: as §2
[6] = tested on: Micrococcus luteus; assay: Antibacterial activity against Micrococcus luteus ATCC 9341 after 18 hrs by serial agar dilution method; assay type: functional; details: ATCC 9341, 18 h; procedure, shortened: as §1
[7] = tested on: Staphylococcus epidermidis; assay: Antibacterial activity against Staphylococcus epidermidis ATCC 12228 after 18 hrs by serial agar dilution method; assay type: functional; details: ATCC 12228, 18 h; procedure, shortened: as §1
[8] = tested on: Candida albicans; assay: Antifungal activity against Candida albicans ATCC 90028 at 400 ug/disc after 24 hrs by disc diffusion assay; assay type: functional
Procedure, shortened: (§3)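 Disc diffusion on RPMI agar with 2% glucose per CLSI guidelines. Discs 9 mm filter paper, loaded from ethanol solution with 400 µg compound, dried before placing on the agar. Inhibition zone diameter read after incubation at 35 °C. Fluconazole control at 25 µg per disc.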

[9] = tested on: Bordetella bronchiseptica; assay: Antibacterial activity against Bordetella bronchiseptica ATCC 4617 at 400 ug/disc after 18 hrs by disc diffusion assay; assay type: functional, organism-based; procedure, shortened: as §2
[10] = tested on: Enterococcus hirae; assay: Antibacterial activity against Enterococcus hirae ATCC 10541 at 400 ug/disc after 18 hrs by disc diffusion assay; assay type: functional; procedure, shortened: as §2
[11] = tested on: Micrococcus luteus; assay: Antibacterial activity against Micrococcus luteus ATCC 9341 at 400 ug/disc after 18 hrs by disc diffusion assay; assay type: functional; procedure, shortened: as §2
[12] = tested on: Candida albicans; assay: Antifungal activity against Candida albicans ATCC 10231 at 400 ug/disc after 24 hrs by disc diffusion assay; assay type: functional; procedure, shortened: as §3
[13] = tested on: Micrococcus luteus; assay: Antibacterial activity against Micrococcus luteus ATCC 10240 at 400 ug/disc after 18 hrs by disc diffusion assay; assay type: functional; details: ATCC 10240, 18 h, read-out: IZ; procedure, shortened: as §2
[14] = tested on: Candida parapsilosis; assay: Antifungal activity against Candida parapsilosis ATCC 22019 at 400 ug/disc after 24 hrs by disc diffusion assay; assay type: functional; procedure, shortened: as §3
[15] = tested on: Proteus vulgaris; assay: Antibacterial activity against Proteus vulgaris NCTC 4635 at 400 ug/disc after 18 hrs by disc diffusion assay; assay type: functional, organism-based; procedure, shortened: as §2
[16] = tested on: Bacillus subtilis; assay: Antibacterial activity against Bacillus subtilis ATCC 6633 at 400 ug/disc after 18 hrs by disc diffusion assay; assay type: functional; details: ATCC 6633, 18 h, read-out: IZ; procedure, shortened: as §2
[17] = tested on: Pseudomonas aeruginosa; assay: Antibacterial activity against Pseudomonas aeruginosa ATCC 15442 at 400 ug/disc after 18 hrs by disc diffusion assay; assay type: functional, organism-based; procedure, shortened: as §2
[18] = tested on: Pseudomonas aeruginosa; assay: Antibacterial activity against Pseudomonas aeruginosa ATCC 27853 at 400 ug/disc after 18 hrs by disc diffusion assay; assay type: functional, organism-based; procedure, shortened: as §2
[19] = tested on: Staphylococcus aureus; assay: Antibacterial activity against Staphylococcus aureus ATCC 6538 after 18 hrs by serial agar dilution method; assay type: functional; details: ATCC 6538, 18 h; procedure, shortened: as §1
[20] = tested on: Staphylococcus aureus; assay: Antibacterial activity against Staphylococcus aureus ATCC 6538 at 400 ug/disc after 18 hrs by disc diffusion assay; assay type: functional; details: ATCC 6538, 18 h, read-out: IZ; procedure, shortened: as §2
[21] = tested on: Staphylococcus aureus; assay: Antibacterial activity against Staphylococcus aureus NCTC 4163 at 400 ug/disc after 18 hrs by disc diffusion assay; assay type: functional; details: NCTC 4163, 18 h, read-out: IZ; procedure, shortened: as §2
[22] = tested on: Enterococcus hirae; assay: Antibacterial activity against Enterococcus hirae ATCC 10541 after 18 hrs by serial agar dilution method; assay type: functional; details: ATCC 10541, 18 h
Procedure, shortened: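 Twofold serial agar dilution MIC in Mueller–Hinton II agar (CLSI), run only for compounds that gave an inhibition zone in disc assay. DMSO solutions tested at 3.125–400 µg/ml in agar. Final inoculum 10^5 CFU/ml. Read after 18 h at 35 °C. DMSO control included.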

[23] = tested on: Staphylococcus epidermidis; assay: Antibacterial activity against Staphylococcus epidermidis ATCC 12228 at 400 ug/disc after 18 hrs by disc diffusion assay; assay type: functional; procedure, shortened: as §2
[24] = tested on: Staphylococcus aureus; assay: Antibacterial activity against Staphylococcus aureus ATCC 25923 after 18 hrs by serial agar dilution method; assay type: functional; details: ATCC 25923, 18 h; procedure, shortened: as §1
[25] = tested on: Bacillus cereus; assay: Antibacterial activity against Bacillus cereus ATCC 11778 at 400 ug/disc after 18 hrs by disc diffusion assay; assay type: functional; details: ATCC 11778, 18 h, read-out: IZ; procedure, shortened: as §2
[26] = tested on: Pseudomonas aeruginosa; assay: Antibacterial activity against Pseudomonas aeruginosa NCTC 6749 at 400 ug/disc after 18 hrs by disc diffusion assay; assay type: functional, organism-based; procedure, shortened: as §2
[27] = tested on: Escherichia coli; assay: Antibacterial activity against Escherichia coli ATCC 25922 at 400 ug/disc after 18 hrs by disc diffusion assay; assay type: functional, organism-based; procedure, shortened: as §2
[28] = tested on: Micrococcus luteus; assay: Antibacterial activity against Micrococcus luteus ATCC 10240 after 18 hrs by serial agar dilution method; assay type: functional; details: ATCC 10240, 18 h; procedure, shortened: as §1
[29] = tested on: Bacillus subtilis; assay: Antibacterial activity against Bacillus subtilis ATCC 6633 after 18 hrs by serial agar dilution method; assay type: functional; details: ATCC 6633, 18 h; procedure, shortened: as §1
[30] = tested on: Staphylococcus aureus; assay: Antibacterial activity against Staphylococcus aureus ATCC 29213 at 400 ug/disc after 18 hrs by disc diffusion assay; assay type: functional; details: ATCC 29213, 18 h, read-out: IZ; procedure, shortened: as §2
[31] = tested on: Escherichia coli; assay: Antibacterial activity against Escherichia coli ATCC 10538 at 400 ug/disc after 18 hrs by disc diffusion assay; assay type: functional, organism-based; procedure, shortened: as §2
[32] = tested on: Candida parapsilosis; assay: Antifungal activity against Candida parapsilosis ATCC 22019 after 24 hrs by serial agar dilution method; assay type: functional; details: Lodderomyces parapsilosis, ATCC 22019, 24 h
Procedure, shortened: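 Twofold serial agar dilution per CLSI on RPMI agar with 2% glucose. Agents were dissolved in DMSO and tested at 3.125–400 µg/ml in the solid medium, with a DMSO control. Final inoculum was 10^4 CFU/mL.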

[33] = tested on: Candida parapsilosis; assay: Antifungal activity against Candida parapsilosis ATCC 22019 at 25 ug/disc after 24 hrs by disc diffusion assay; assay type: functional; details: Lodderomyces parapsilosis, ATCC 22019, 24 h; read-out: IZ
Procedure, shortened: (§4)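 Disc diffusion per CLSI on RPMI agar with 2% glucose. Sterile 9 mm filter-paper discs were loaded at 25 µg per disc, dried, and placed on the agar surface. Plates were incubated at 35 °C, and the diameter of the growth-inhibition zone was read.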

[34] = tested on: Candida albicans; assay: Antifungal activity against Candida albicans ATCC 10231 at 25 ug/disc after 24 hrs by disc diffusion assay; assay type: functional; details: ATCC 10231, 24 h, read-out: IZ; procedure, shortened: as §4
[35] = tested on: Candida albicans; assay: Antifungal activity against Candida albicans ATCC 90028 at 25 ug/disc after 24 hrs by disc diffusion assay; assay type: functional; details: ATCC 90028, 24 h, read-out: IZ; procedure, shortened: as §4

Compound | MIC [1] | MIC [2] | MIC [3] | Activity [4] | zone of inhibition at 400 µg/disc [5] | MIC [6] | MIC [7] | Activity [8] | Activity [9] | Activity [10] | Activity [12] | zone of inhibition at 400 µg/disc [13] | Activity [14] | Activity [15] | zone of inhibition at 400 µg/disc [16] | Activity [17] | Activity [18] | MIC [19] | zone of inhibition at 400 µg/disc [20] | zone of inhibition at 400 µg/disc [21] | further results
C=CCOC(=O)[C@@H](C)[C@H](OC)[C@H](C)[C@H]1O[C@@]2(CC[C@@](C)([C@H]3CC[C@@](CC)([C@@H]4O[C@@H]([C@H]5O[C@@](O)(CO)[C@H](C)C[C@@H]5C)C[C@@H]4C)O3)O2)C[C@H](O)[C@H]1C | 100 µg/mL (≈ 141 µM) | 12.5 µg/mL (≈ 17.6 µM) | 100 µg/mL (≈ 141 µM) | inactive | 11 mm | 100 µg/mL (≈ 141 µM) | 100 µg/mL (≈ 141 µM) | inactive | inactive | inactive | inactive | 11 mm | inactive | inactive | 15 mm | inactive | inactive | 100 µg/mL (≈ 141 µM) | 13 mm | 13 mm | Activity [11]: inactive; MIC [22]: > 400 µg/mL; Activity [23]: inactive; MIC [24]: 100 µg/mL (≈ 141 µM); zone of inhibition at 400 µg/disc [25]: 14 mm; Activity [26]: inactive; Activity [27]: inactive; MIC [28]: 50 µg/mL (≈ 70.3 µM); MIC [29]: 12.5 µg/mL (≈ 17.6 µM); zone of inhibition at 400 µg/disc [30]: 13 mm; Activity [31]: inactive
OC(Cn1cncn1)(Cn1cncn1)c1ccc(F)cc1F [FLUCONAZOLE] | – | – | – | – | – | – | – | – | – | – | – | – | – | – | – | – | – | – | – | – | MIC [32]: 2 µg/mL (≈ 6.53 µM); zone of inhibition at 25 µg/disc [33]: 22 mm; zone of inhibition at 25 µg/disc [34]: 22 mm; zone of inhibition at 25 µg/disc [35]: 32 mm
CC[C@@]1([C@@H]2O[C@@H]([C@H]3O[C@@](O)(CO)[C@H](C)C[C@@H]3C)C[C@@H]2C)CC[C@H]([C@]2(C)CC[C@]3(C[C@H](O)[C@@H](C)[C@@H]([C@@H](C)[C@@H](OC)[C@H](C)C(=O)O)O3)O2)O1 [MONENSIN] | 2 µg/mL (≈ 2.98 µM) | 2 µg/mL (≈ 2.98 µM) | 1 µg/mL (≈ 1.49 µM) | inactive | 22 mm | 4 µg/mL (≈ 5.96 µM) | 2 µg/mL (≈ 2.98 µM) | inactive | inactive | inactive | inactive | 12 mm | inactive | inactive | 22 mm | inactive | inactive | 2 µg/mL (≈ 2.98 µM) | 20 mm | 22 mm | zone of inhibition at 400 µg/disc ([11]; ATCC 9341, 18 h, read-out: IZ): 12 mm; MIC [22]: 12.5 µg/mL (≈ 18.6 µM); zone of inhibition at 400 µg/disc ([23]; ATCC 12228, 18 h, read-out: IZ): 15 mm; MIC [24]: 1 µg/mL (≈ 1.49 µM); zone of inhibition at 400 µg/disc [25]: 18 mm; Activity [26]: inactive; Activity [27]: inactive; MIC [28]: 2 µg/mL (≈ 2.98 µM); MIC [29]: 1 µg/mL (≈ 1.49 µM); zone of inhibition at 400 µg/disc [30]: 18 mm; Activity [31]: inactive
